The labels stand for the following.
B1: tRNA (parent)
chain: GUUCCGUUGGCGUAAUGGUAACGCGUCUCCCUCCUAAGGAGAAGACUGCGGGUUCGAGUCCCGUACGGAACG

This sample holds only a part of the variants without activity.

Variants of B1 are the subject of this data set. The data set is described as follows: yeast fitness relative to wild type (ratio to wild type); higher = fitter; tRNA-Arg(CCU), competitive growth, 37 C, YPD. The procedure, abridged:
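Variants of the tRNA-Arg(CCU) gene, chemically synthesised with a 3% per-site mutation rate at 69 sites, were placed at the native genomic locus in Saccharomyces cerevisiae. The pooled strains were competed in YPD at 37°C for 24 hours in six parallel replicates. Gene amplicons from the start population and from each end population were read by 100-nucleotide paired-end sequencing. Darwinian fitness relative to wild type came from changes in genotype frequencies; genotypes needed ≥ 100 starting reads, and estimates < 0.5 were set to 0.5.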
For the variant GUUCCGUUGGCGUAAUGGUAACGCGUCUCCCUCCUAAGGAGAAGCCUGCGGGUUCGAGUCCGGUCCGGAACG, the yeast fitness turned out to be 0.554.

On to GUUCCGUUGGGGUAAUGGUAACGCGUCUCCCUCCUAAGGAGAAGACUGCGGGUUCGAGUCCUGUAUGGAACG, for which the yeast fitness is not above 0.5.

GUUCCGUUGGCGUGAUGGUAACGCGUCUCCUUCCUAAGGAGAAGACUGAGGGUUCGAGUCCCGUACGGAACG: the yeast fitness is not above 0.5.

In the case of GUUCUGUUGGCGUAUUGGUAACCCGUCUCCCUCCUAAGGAGAAGUCUGCGGGUUCGAGUCCAGUACGGAACG, the yeast fitness is not above 0.5.

For GUUCCGUUGGAGUAAUGGUAACGCGUUUCCCUCCUAAGGAGAAGACUGAGGGUUCGAGUCCCGUACGGAACG, the yeast fitness was 0.752.

For the variant GUUCCGUUGGCGAAAUGGUAACGCGUCUCCCUCCUAAGGAGCAGACUGCGGGUUCGAGUCCCGUACGGAUCG, the yeast fitness is 0.671.

Regarding GUUCCGUUGGCGUAAUGGUAACGCGUCUUCCUCCUAAGAAGAAGAAUGCGGGUUCGAGUCCCGUACGGAACG, the yeast fitness stood at 1.13.

Consider GUUCCGUUGGCGUAAUGGUAACGCGUCUCCCUUCUAAGGCGAAGCCUGCGGGUUCGAGGUCCGUACGGAACG, for which the yeast fitness was not above 0.5.

As to GUUCCGUUGGGGUAGUGGUAGCGCGUCUCCCUCCUAGGGAGAAGACUGCGGGUUCGUGUUCGGUACGGAACG, the yeast fitness was not above 0.5.

Take GUUCCGUUGGCGUAAUGGUAACGCGUCACCCUCCUUAGGAGAAGACUGCGGGUUCGAGUCCCGUACGGAACG: the yeast fitness came out at 0.564.

GUUCCGUUGGCGUAAUGGUUACGCGUCUCCCUCCUAAGGAGAAGCCUGCAGGUUCGAGUCCCGUACGGAACG: the yeast fitness came to 0.675.

Turning to GUUCCAUUGGCGUAAUGGUAACGCGUCUCUCUCCUAAGGAGAAGACUGCGGGUUCGAGUCCAGUACGGAACG, the yeast fitness is not above 0.5.

GUUCCGUUGGCGUAAUGGUAACGCGUCUCCCUCCUAAGGAGAAGAAUGCGGGUUCGAGUCGCGUACGGGACG: the yeast fitness worked out at 0.551.

For GUUCCGUUGGCGUCAUGGUAACGCGUGUCCCUCCUAAGGAGAAGAGUGCGGGUUCGCGUCCCGUACGGACCG, the yeast fitness is not above 0.5.

GUUGCGUUGGCGUAAUGGUAACGCGUCUCCCUGCUCAGGAGAAGACUGCGGGUUCGAGUCCCGUAUGGAACG: the yeast fitness was not above 0.5.

For GUUCCGUUGGCGUAAUGGUAACGCGUUUCCCUCAUAAGGAGAAGACUGCGGGUUCGAGUCCCGUACGGAACG, the yeast fitness amounted to 0.728.

Consider GUUCCAUUGGCGUAAUGGUAGCGCGUCUCCCUCCUAAGGAGAAGACUGCGGGUUCGACCCCCGUACGGAACG, for which the yeast fitness is 0.661.

For GUUCCGUUGGCGUAAUGGUAACGCGUCUCCCUCCUAAGGAGUAGACUGCGGGUUCGAGUCCCGUACAGAACG, the yeast fitness stood at 0.758.

In the case of GUUCCGUUGCCGUAAUGGUAACGCGUCUCCCCCCUAAGGAGCAGACUGCGGGUUCGAGUCCCGUACGCAACG, the yeast fitness is not above 0.5.

As for GAUCCGUAGGCGUAAUGGUAACGCGUCUGCCUCCUAAGGAGAAGACUGCGGGUUCGAGUUCAGUACGGAACG, the yeast fitness is not above 0.5.

With GUUACGUUGGCGUUAUGGUCACGCGUCGCCCUCCUAAGGAGAAGACUGCGGGUUCGAGUCCCGUACGGACCG, the yeast fitness is not above 0.5.

GUUCCGUUAGCGUAAUGGUAACGCGUCUCCCUCCUAAGGAGAGGACUGCGGGUUCGAGACCCGUACGGAACG: the yeast fitness came to 0.535.

With GUUCCGCUGGCGUAAUGGUAACGCGUCUCCCUCCUAAGGAGAAGACUGCGGGUUCGAGUCCUGUUCGGAACG, the yeast fitness came out at 0.542.

As for GUUCUGUUGGCGUAAUGGUAACGAGUCUCCCUUCUAAGGAGAAGACCGCGGGUUCGAGUCCCAUACUGAACG, the yeast fitness was 0.718.

Take GUUCCGUGGGCGUAAUGGUAACGCGUCUCCCUCCUAAGGAGAAGACUGCCGGUUCGAGUCCCGGACGGAACG: the yeast fitness was determined as 0.56.

For the variant GUUCCGUUGGCGUAAUGGUAACGCGUCUGGCCCCUUAGGAGAAGACUGCGGGUUCGAGUUUCGUACGGAACG, the yeast fitness was found to be 0.566.

With GUUCCGUUGGCGUAAUGGUCACGCGUCUCCCUCCUCAGGAGAAGACUGCGGGUUCGAGUCCCGUACGGAACG, the yeast fitness is not above 0.5.

With GUUCCGAUGGCGUAAUGGUAAUGCGUCUCCCUCCUAAGGAGAAGACUGCGGGUCCGAGUCCCGUAUGCUACG, the yeast fitness worked out at 0.567.

As to GUUCCGUUGGCGUAAUGGUAACGCGUCUCCCUCCUAAGGAGGAGACUGCGGGUUCCAGUCCCGUACGGAACG, the yeast fitness came out at 0.595.

GUUCCGUUGGCGUAAUGGUAACGCGUCUCCCUCCUAAGGAGAAGACUGCCGGUUCGAGUCCCGUAAGGAACG: the yeast fitness is 0.657.

On to GUUCCGUUGGUGUAAUGGUAAGGCGUCUCCCUCCUAAGGCAAAGACAGCGGGCUCGAGUCCCGUACCGAACG, for which the yeast fitness was not above 0.5.

For the variant GUUACGUUGGCGUAAUGGUAACGCGUGUCCCUCCUACGGAGAAGUCCGCGGGUUCGAGUCCCGUACGGAACG, the yeast fitness is not above 0.5.

On to GUUCCGUUGGGGUUAUGGUAACGCGUCUCCCUCCUAAGGAGAUGACUGCGGAUUCGAGUCCCGUACGCGACG, for which the yeast fitness was 0.636.

Consider GUUCCGUUGGCGUAAUGGUAACGCAUCUCCCUUCUAAGGAGAAGACUGCGGGUUCGAGUCCAGUACGGACCG, for which the yeast fitness was not above 0.5.

Take GUUCCGUUGGCGUAAUGGUAACGCGUCUCCCUCCUAAGGAGAAGACUGCGGGUUCGAGUCCGGUACGGAUCG: the yeast fitness was determined as 0.637.

For GUUCCGUUGGCGUGAUGGUAACGCGUCUCCCUCCUAAGGCGAAGACUGCGGGUUAGAGUCCCGUAAGGAACG, the yeast fitness is not above 0.5.

As for GUACUGUUGGCGUAAUGGUAACGCGUCACCCUCCUAAGGAGAAGACUGCGGGUUCGAAUCCCGUACGGAACG, the yeast fitness was 0.5.

The values are drawn from the RNAGym collection of RNA variant scans (doi:10.1126/science.aae0568).
